Bioassay records deposited in PubChem BioAssay by Sanford-Burnham Center for Chemical Genomics.
hIAP block – human IAP inhibition | P09923 | purified IAP, CDP-Star luminescence, 30 min | inhibition, % at 10 µM | hit rate 0.12% among 330,000 | AID 2544;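 active means inhibition reaching a set limit with compound at 10 µM in the primary screen, cut at about 35% in these data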
Target sequence (P09923 whole entry, looked up): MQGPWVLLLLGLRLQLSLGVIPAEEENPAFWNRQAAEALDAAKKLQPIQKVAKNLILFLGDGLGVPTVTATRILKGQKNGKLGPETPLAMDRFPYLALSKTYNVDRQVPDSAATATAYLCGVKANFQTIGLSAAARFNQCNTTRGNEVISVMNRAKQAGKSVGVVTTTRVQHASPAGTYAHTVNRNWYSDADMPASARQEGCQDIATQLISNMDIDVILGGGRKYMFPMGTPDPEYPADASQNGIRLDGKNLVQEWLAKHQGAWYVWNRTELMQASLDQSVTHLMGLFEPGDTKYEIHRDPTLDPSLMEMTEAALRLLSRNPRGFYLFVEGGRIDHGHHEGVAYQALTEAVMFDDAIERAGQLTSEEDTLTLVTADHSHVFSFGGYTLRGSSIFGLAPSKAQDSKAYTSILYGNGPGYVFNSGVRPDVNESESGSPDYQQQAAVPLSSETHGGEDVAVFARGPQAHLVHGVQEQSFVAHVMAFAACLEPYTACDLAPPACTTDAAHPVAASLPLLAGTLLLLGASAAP
bIAP activator – intestinal alkaline phosphatase (bovine) activation; AID 1016; hit rate 0.17% among 200,000; activation factor at 20 µM; purified bovine IAP, CDP-star luminescence, 30 min; hits give high values; fold of DMSO-control signal, blank-subtracted;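 active means activation factor of 2 or more at 20 µM, a signal rise over negative controls twice the positive control's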
mIAP inh – blocks mouse intestinal alkaline phosphatase. purified mouse IAP, CDP-Star luminescence, 30 min. inhibition, % at 10 µM. hit rate 0.2% among 330,000. AID 2806;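 active means inhibition of at least 40% at 10 µM in the primary screen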
hIAP activ – human IAP activation | P09923 | hit rate 0.16% among 330,000 | purified human IAP, CDP-Star luminescence, 30 min; hits give high values; 1 = vehicle-only enzyme, 0 = enzyme-free background | activation factor at 10 µM;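 active means activation factor of the enzyme at least 2-fold when tested at 20 µM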
mIAP activ – increases mouse intestinal alkaline phosphatase activity; muIAP, CDP-Star luminescence, 30 min; hits give high values; 1 = vehicle-only enzyme signal, 0 = enzyme-free wells; activation factor at 10 µM; hit rate 0.24% among 330,000;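 active means activation factor of at least 2 at 20 µM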
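System: Mouse IAP enzyme | Also added: CDP-Star substrate | Dosing: Compounds dispensed in DMSO | Schedule: 30 min enzyme-substrate-compound incubation at room temperature | Technique: Chemiluminescence readout | Control set: DMSO-only wells and no-enzyme negative control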
bIAP inh – intestinal alkaline phosphatase (bovine) inhibition | purified bovine IAP, CDP-star luminescence, 30 min | inhibition, % at 20 µM | 190,000 tested, under 10 active;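 active means over 50% inhibition of intestinal alkaline phosphatase at 20 µM in the single-dose screen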
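Assay system: bovine IAP enzyme; medium: DEA buffer 100 mM, pH 9.8, with MgCl2 1.0 mM, ZnCl2 0.02 mM; doses: 20 µM single dose; incubation: enzyme reaction for 30 min at room temperature; detection: CDP-star luminescence signal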
hIAP act confirm – human IAP activation confirmation. shares compounds with hIAP activ. hit rate 10% among 880. AID 434926. activation (%Activity, negative = activation), % at 8.3 µM. purified IAP, CDP-Star luminescence, 30 min; hits give low values;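 active means at least twofold enzyme activation in any of six single-dose repeats, which the averaged readout prints as negative percent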
Each line names hits and unclear results; the compound was inactive in the other large screens (follow-up assays come after a bar, where shown). Shown are actives, neighbours in structure and some others; about 0.79% of the full set was active somewhere.

COCCn1nnnc1C(c1cc2c(C)cc(C)cc2[nH]c1=O)N1CCCCCC1 (configuration not stated)	none
COc1ccc(-c2cn(Cc3ccc(C)cc3)nn2)cc1	none (no result: bIAP activator, bIAP inh)
O=[N+]([O-])c1cc(-c2ncccn2)cs1	bIAP activator 2.5
CCCN1C2CCCC1CC(NC(=S)Nc1cccc(C)c1)C2 (configuration not stated)	none
O=C(/C=C\c1cccs1)N1CCN(Cc2ccc3c(c2)OCO3)CC1	none
CCOC(=O)N1CCC(N2C(=O)c3ccc(C(=O)Nc4cccc(OC)c4)cc3C2=O)CC1	none (no result: bIAP activator, bIAP inh)
CC(NC(=O)CN(C)Cc1cccc(Cl)c1)c1ccccc1 (configuration not stated)	none (no result: bIAP activator, bIAP inh)
CN1/C(=C/c2cccc[n+]2CCO)Sc2ccccc21	hIAP block 36.8 (no result: bIAP activator, bIAP inh) | hIAP act confirm inactive
Cc1ccccc1CN1CCC(CNC(=O)Nc2ccc(F)cc2F)CC1	none (no result: bIAP activator, bIAP inh)
Cc1ccc(S(=O)(=O)/N=C(/Nc2cccc3ccccc23)c2ccc(F)cc2)cc1	none (no result: bIAP activator, bIAP inh)
COc1ccc(Br)c(C(=O)OCC(=O)NC2CCCCCC2)c1	none (no result: bIAP activator, bIAP inh)
O=C(CSc1nnc(-c2ccco2)o1)c1ccc(F)c(F)c1	none
Oc1cccc(/C=N/N=C/c2cccc(O)c2O)c1O	hIAP activ 2 (no result: bIAP activator, bIAP inh) | hIAP act confirm inactive
Cc1cccc(-c2nc(NCCCN3CCOCC3)c3ccccc3n2)c1	none
COc1ccc2[nH]c3c(c2c1)CCN1C(=O)C(CC(=O)NCc2ccco2)C[C@H](C(=O)N2CCOCC2)[C@@]31CCC1CCCC1 (some centres not stated)	none (no result: hIAP block, bIAP activator, hIAP activ, bIAP inh)
O=c1cc(-c2ccccc2)[nH]n1-c1nc2ccccc2[nH]1	hIAP activ 2 | hIAP act confirm -58
O=C1/C(=C\c2ccc(O)c(O)c2)N=C2CCCCCN12	hIAP block 57.2 (no result: bIAP activator, bIAP inh) | hIAP act confirm inactive
CC(Oc1ccc(F)cc1F)C(=O)NNC(=S)NCC1CCCO1 (configuration not stated)	hIAP activ 2.2 (no result: bIAP activator, bIAP inh) | hIAP act confirm inactive
CCOC(=O)c1ccc(NC(=S)NCCc2ccccc2)cc1	none
CCOC(=O)c1ccc(NC(=O)c2nc[nH]c2C(=O)NCCCCNC(=O)c2[nH]cnc2C(=O)Nc2ccc(C(=O)OCC)cc2)cc1	none (no result: bIAP activator, bIAP inh)
COc1ccc(-c2nnc(SCC(=O)N3CCOCC3)n2C)cc1OC	hIAP activ 2.3 | hIAP act confirm inactive
CC(C)c1c(C(=O)N/N=C/c2ccc3c(c2)OCO3)nnn1-c1nonc1N	none (no result: bIAP activator, bIAP inh)
C=CCNC(=S)NNC(=O)c1ccc(OCCCC)cc1	hIAP activ 2.1 | hIAP act confirm inactive
O=C(NCC1CC1)Nc1ccc(Cl)cc1	none (no result: bIAP activator, bIAP inh)
CCOc1ccc(S(=O)(=O)N2CCCCC2)cc1NC(=O)C1CCC1	none (no result: bIAP activator, bIAP inh)
CSc1ccc(C(=O)C2CCCN(C(=O)c3ccc4c(c3)no[n+]4[O-])C2)cc1 (configuration not stated)	none (no result: bIAP activator, bIAP inh)
O=C(COc1ccc2ccccc2c1Br)N1CCCCC1	hIAP block 36 (no result: bIAP activator, bIAP inh) | hIAP act confirm -50
Cc1cc(C)n(CCCNC(=O)C(C)(C)Oc2ccc(Cl)cc2)n1	none (no result: bIAP activator, bIAP inh)
CCN(CC)S(=O)(=O)c1ccc(N2CCN(C)CC2)c(NC(=O)CSCC(=O)Nc2cccc(C)c2)c1	none (no result: bIAP activator, bIAP inh)
Cc1ccc(S(=O)(=O)N2CCN(C(=O)CCn3cncn3)CC2)cc1	hIAP block 36 (no result: bIAP activator, bIAP inh) | hIAP act confirm inactive
O=C(c1ccco1)N1CCN(c2nc(-c3ccc(F)cc3)cs2)CC1	hIAP activ 2 | hIAP act confirm inactive
CCc1ccccc1NC(=O)CSc1nc2n[nH]c(C)c2c(=N)n1-c1ccc(OC)cc1	none (no result: hIAP block, mIAP inh, hIAP activ, mIAP activ)
C#CC(CC)(CC)NC(=O)Nc1ccccc1C(=O)OC	hIAP block 38.6 | hIAP act confirm inactive
Cc1cc(C(=O)NNC(=O)COc2c(C)cc(Br)cc2C)n[nH]1	hIAP activ 2.2 (no result: bIAP activator, bIAP inh) | hIAP act confirm inactive
C/C(=N/Nc1ccccc1[N+](=O)[O-])c1ccc([N+](=O)[O-])cc1	hIAP block 37 (no result: bIAP activator, bIAP inh) | hIAP act confirm -233
O=C(NC(=S)NNC(=O)c1ccccc1O)c1ccc(F)cc1	hIAP activ 2.1 (no result: bIAP activator, bIAP inh) | hIAP act confirm inactive
O=C(c1ccc(Cl)cc1)N(Cc1cccs1)C1CCS(=O)(=O)C1 (configuration not stated)	none
Cc1ccc(NC(=S)NCCN(C2CCCCC2)C2CCCC2)cc1	none (no result: bIAP inh)
CC(C)(C)NCC(=O)c1c[nH]c2ccccc12	hIAP activ 2.08 | hIAP act confirm inactive
O=C(Nc1ccc2ccccc2c1)c1cn(-c2ccccc2)nc1-c1cccs1	mIAP activ 2.14
COc1cccc(CNC(=O)c2ccccc2NC(=O)C2=C(C)OCCS2)c1	none (no result: bIAP activator, bIAP inh)
COc1cc2c(cc1OC)[C@H](C)N(C(=S)Nc1ccc(F)cc1)CC2	hIAP activ 2.3 (no result: bIAP activator, bIAP inh) | hIAP act confirm inactive
COc1ccc(O)c(/C=N/NC(=S)NCCc2ccccc2)c1	hIAP activ 2.1 (no result: bIAP activator, bIAP inh) | hIAP act confirm -91
Cc1ccc2c(c1)C1NC(=S)NC(C)(O2)C1C(=O)Nc1ccc(Cl)cc1 (configuration not stated)	mIAP activ 2.02
CCc1nnc(NC(=O)CSc2nnc(C)c(=O)n2N)s1	hIAP block 46 (no result: bIAP activator, bIAP inh) | hIAP act confirm inactive
O=C1c2ccccc2C(=O)N1Cc1ccc2c(c1)OCO2	hIAP activ 2 | hIAP act confirm inactive
CC(C)CC(=O)NC(=S)Nc1ccccc1C(=O)Nc1ccccc1	hIAP activ 2.7 | hIAP act confirm inactive
COc1cccc(CNC(=O)CCC2CCCN(C(=O)c3cc(C)on3)C2)c1 (configuration not stated)	none
COc1ccc(CN2CCC(n3nccc3NC(=O)C3CCCC3)CC2)cc1	none (no result: bIAP activator, bIAP inh)
O=C1c2c(O)cc(O)cc2O[C@@]12c1c(cc(O)c3c1O[C@H](c1ccc(O)cc1)[C@@H](O)C3)O[C@@H]2c1ccc(O)cc1	mIAP inh 41
COc1cc(CNCc2ccccn2)ccc1OCc1ccc(Cl)c(Cl)c1	bIAP activator 2.4
O=C(O)C1OC(Oc2c(-c3ccc(O)c(O)c3)oc3cc(O)cc(O)c3c2=O)C(O)C(O)C1O (configuration not stated)	hIAP block 71 | hIAP act confirm inactive
COc1ccc(O)c(/C=N/NC(=O)c2cccc(N3CCCC3=O)c2)c1	hIAP activ 2 (no result: bIAP activator, bIAP inh) | hIAP act confirm inactive
Cn1nnnc1N=N/C(=N/Nc1ccccc1)c1ccccc1	hIAP block 46 (no result: bIAP activator, bIAP inh) | hIAP act confirm inactive
Cc1onc(-c2ccccc2)c1-c1nnc(CN2CCN(S(=O)(=O)c3ccccc3)CC2)o1	none (no result: bIAP activator, bIAP inh)
Cc1ccc(C(C)NC(=O)c2ccc3c(c2)OCO3)cc1C (configuration not stated)	none (no result: bIAP activator, bIAP inh)
CCC(=O)NC(=S)Nc1ccc(S(=O)(=O)NC2CCCCC2)cc1	none (no result: bIAP activator, bIAP inh)
COC(=O)c1ccc(NC(=O)CSc2nn3c(=O)c(C)nnc3s2)cc1	none (no result: bIAP activator, bIAP inh)
CCc1ccc(S(=O)(=O)/N=C2\C=C(NS(=O)(=O)c3ccccc3)C(=O)c3ccccc32)cc1	hIAP block 36 (no result: bIAP activator, bIAP inh) | hIAP act confirm inactive
CCc1noc(C)c1C(=O)Nc1ccccc1C(C)(C)C	none (no result: bIAP activator, bIAP inh)
Cc1ccc(OCC(=O)NCCNC(=O)c2ccccn2)cc1	none (no result: bIAP activator, bIAP inh)
CN1CCc2c1nc1ccccc1c2N (tested in a mixture with another compound)	hIAP block 38 (no result: bIAP activator, bIAP inh) | hIAP act confirm inactive
